From ChEMBL document CHEMBL2157980, “Discovery of SCH 900229, a Potent Presenilin 1 Selective γ-Secretase Inhibitor for the Treatment of Alzheimer's Disease” (ACS Med Chem Lett, 2012)
pIC50: −log10 of the molar value. Active and inactive are the calls of the source. The calls are words filed in the database; no cut-off is given here.

Tests used:
Presenilin-1 [1] = target: T1, Presenilin-1 (Homo sapiens, UniProt P49768); assay: Inhibition of PS1 gamma-secretase assessed as reduction of amyloid beta-40 production by membrane based assay
In short: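 Aβ40 production was measured in a membrane-based assay. IC50 was the average of at least two measurements, with standard deviation 20%.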

[2] = Selectivity ratio of IC50 for PS2 gamma-secretase to IC50 for PS1 gamma-secretase
In short: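 Inhibitors were tested against reconstituted γ-secretase complexes containing PS1 or PS2. The result is expressed as the PS2/PS1 ratio of IC50 values.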

Mus musculus [3] = assay: Antialzheimer activity in transgenic CRND8 mouse assessed as increase of amyloid beta-40 level in plasma at 30 mg/kg, po after 3 hrs; type: functional
In short: (§1)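 CRND8 mice were dosed orally at 30 mg/kg. Aβ40 in plasma and cortex was measured 3 h post-dose and reported as % change, negative for lowering and positive for increase.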

Presenilin-2 = Presenilin-2 (Homo sapiens, UniProt P49810); assay: Inhibition of PS2 gamma-secretase expressed in HEK cells harboring Awe-Lon gene assessed as reduction of amyloid beta-42 production; type: cell-based, HEK293
Sequence of Presenilin-2 (P49810 1-297 limits assumed): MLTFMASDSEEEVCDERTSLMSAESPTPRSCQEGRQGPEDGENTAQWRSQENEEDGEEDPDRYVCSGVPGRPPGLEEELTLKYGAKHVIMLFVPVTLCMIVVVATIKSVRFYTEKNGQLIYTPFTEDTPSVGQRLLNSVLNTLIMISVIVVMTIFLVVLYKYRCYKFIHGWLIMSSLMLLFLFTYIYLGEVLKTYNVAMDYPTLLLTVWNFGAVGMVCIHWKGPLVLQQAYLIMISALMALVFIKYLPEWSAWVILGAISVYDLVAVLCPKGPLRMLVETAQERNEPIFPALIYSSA
Sequence of Presenilin-2 (P49810 298-448 limits assumed): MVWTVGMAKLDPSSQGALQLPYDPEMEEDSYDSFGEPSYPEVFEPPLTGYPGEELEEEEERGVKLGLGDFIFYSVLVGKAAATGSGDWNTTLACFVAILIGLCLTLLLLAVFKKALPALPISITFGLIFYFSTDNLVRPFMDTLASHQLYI

Presenilin-1 [4] = target: T1, Presenilin-1; assay: Inhibition of PS1 gamma-secretase expressed in HEK cells harboring Awe-Lon gene assessed as reduction of amyloid beta-40 production; type: cell-based, HEK293
In short: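 Cell-based Aβ40 production assay in HEK293 cells carrying APP Awe-Lon. IC50 was the average of at least two determinations, with standard deviation 20%.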

[5] = Oral bioavailability in monkey at 5 mg/kg administered with 0.4% HPMC; settings: rhesus monkey, in vivo
[6] = Volume of distribution at steady state in dog at 2.5 mg/kg, iv administered with 0.4% HPMC; type: ADME, organism-based, Canis lupus familiaris; design: dose 2.5 mg/kg, route intravenous; settings: in vivo, read-out: Vdss
In short: (§2)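 CL and Vd(ss) came from iv administration at 5 mg/kg in rat and 2.5 mg/kg each in monkey and dog. Values are averages of three animals per species.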

Mus musculus [7] = assay: Antialzheimer activity in po dosed transgenic CRND8 mouse assessed as decrease of amyloid beta-40 level in plasma administered bid for 6 days; type: functional; settings: 144 h
In short: (§3)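 In a subchronic study, CRND8 mice were dosed orally BID for 6 days. Aβ40 lowering in plasma and cortex was measured, and ED50 was derived.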

[8] = Tmax in rat at 10 mg/kg, po administered with 20% HPbetaCD; type: ADME, organism-based; design: dose 10 mg/kg, route oral; settings: in vivo
In short: (§4)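 Rats (n = 3) were dosed orally at 10 mg/kg in either 20% HPβCD or 0.4% HPMC. AUC(0−∞), Cmax, Tmax and T1/2 were taken from the oral profile, with averaged values. Bioavailability (F) was referenced to iv dosing at 5 mg/kg.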

[9] = Half life in dog at 5 mg/kg, po administered with 0.4% HPMC; settings: in vivo
[10] = Oral bioavailability in dog at 5 mg/kg administered with 0.4% HPMC; settings: in vivo
[11] = Clearance in dog at 2.5 mg/kg, iv administered with 0.4% HPMC; type: ADME, organism-based, Canis lupus familiaris; design: dose 2.5 mg/kg, route intravenous; settings: in vivo; in short: as §2
[12] = AUC (0 to infinity) in dog at 5 mg/kg, po administered with 0.4% HPMC; settings: plasma
[13] = Half life in rat at 10 mg/kg, po administered with 0.4% HPMC; type: ADME, organism-based; design: dose 10 mg/kg, route oral; settings: in vivo; in short: as §4
[14] = Volume of distribution at steady state in rat at 5 mg/kg, iv administered with 20% HPbetaCD; type: ADME, organism-based; design: dose 5 mg/kg, route intravenous; settings: in vivo, read-out: Vdss; in short: as §2
[15] = Cmax in rat at 10 mg/kg, po administered with 20% HPbetaCD; type: ADME, organism-based; design: dose 10 mg/kg, route oral; settings: in vivo; in short: as §4
[16] = AUC (0 to infinity) in rat at 10 mg/kg, po administered with 0.4% HPMC; type: ADME, organism-based; design: time infinity, dose 10 mg/kg, route oral; settings: plasma; in short: as §4
[17] = Cmax in dog at 5 mg/kg, po administered with 0.4% HPMC; settings: in vivo
Mus musculus [18] = assay: Toxicity in po dosed transgenic CRND8 mouse assessed as reduction in thymus size administered bid for 6 days; type: organism-based; settings: in vivo, 144 h
In short: (§5)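 In the same subchronic design (oral BID dosing for 6 days in CRND8 mice), Notch-related effects were examined as thymus size reduction and intestinal goblet cell hyperplasia.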

[19] = Clearance in rat at 5 mg/kg, iv administered with 0.4% HPMC; type: ADME, organism-based; design: dose 5 mg/kg, route intravenous; settings: in vivo; in short: as §2
[20] = Tmax in monkey at 5 mg/kg, po administered with 0.4% HPMC; settings: rhesus monkey, in vivo
[21] = Half life in rat at 10 mg/kg, po administered with 20% HPbetaCD; type: ADME, organism-based; design: dose 10 mg/kg, route oral; settings: in vivo; in short: as §4
Canis familiaris [22] = species: Canis familiaris; assay: Antialzheimer activity in dog assessed as decrease of amyloid beta-40 level in plasma; type: functional, organism-based; settings: Canis lupus familiaris
[23] = Half life in monkey at 5 mg/kg, po administered with 0.4% HPMC; settings: rhesus monkey, in vivo
Canis familiaris [24] = species: Canis familiaris; assay: Antialzheimer activity in dog assessed as decrease of amyloid beta-40 level in CSF; type: functional, organism-based; settings: Canis lupus familiaris
[25] = Volume of distribution at steady state in monkey at 2.5 mg/kg, iv administered with 0.4% HPMC; type: ADME, organism-based, Macaca mulatta; design: dose 2.5 mg/kg, route intravenous; settings: rhesus monkey, in vivo, read-out: Vdss; in short: as §2
[26] = AUC (0 to infinity) in rat at 10 mg/kg, po administered with 20% HPbetaCD; type: ADME, organism-based; design: time infinity, dose 10 mg/kg, route oral; settings: plasma; in short: as §4
Canis familiaris [27] = species: Canis familiaris; assay: Antialzheimer activity in dog assessed as decrease of amyloid beta-40 level in cortex; type: functional, organism-based; settings: Canis lupus familiaris
[28] = Clearance in monkey at 2.5 mg/kg, iv administered with 0.4% HPMC; type: ADME, organism-based, Macaca mulatta; design: dose 2.5 mg/kg, route intravenous; settings: rhesus monkey, in vivo; in short: as §2
Presenilin-1 [29] = target: T1, Presenilin-1; assay: Inhibition of PS1 gamma-secretase expressed in HEK cells harboring Awe-Lon gene assessed as notch cleavage; type: cell-based, HEK293
[30] = Oral bioavailability in rat at 10 mg/kg administered with 0.4% HPMC; type: ADME, organism-based; settings: in vivo; in short: as §4
Mus musculus [31] = assay: Antialzheimer activity in po dosed transgenic CRND8 mouse assessed as decrease of amyloid beta-40 level in cortex administered bid for 6 days; type: functional; settings: 144 h; in short: as §3
[32] = Oral bioavailability in rat at 10 mg/kg administered with 20% HPbetaCD; type: ADME, organism-based; settings: in vivo; in short: as §4
[33] = Cmax in monkey at 5 mg/kg, po administered with 0.4% HPMC; settings: rhesus monkey, in vivo
[34] = Cmax in rat at 10 mg/kg, po administered with 0.4% HPMC; type: ADME, organism-based; design: dose 10 mg/kg, route oral; settings: in vivo; in short: as §4
Mus musculus [35] = assay: Antialzheimer activity in B6C3F1 mouse assessed as reduction of amyloid beta-40 level in plasma at 30 mg/kg, po after 3 hrs; type: functional; design: scale not given: the % may be the effect or the level left
In short: (§6)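 B6C3F1 mice were dosed orally at 10 or 30 mg/kg. Aβ40 in plasma and cortex was measured 3 h after dosing and expressed as % change, with lowering shown as negative.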

[36] = Tmax in rat at 10 mg/kg, po administered with 0.4% HPMC; type: ADME, organism-based; design: dose 10 mg/kg, route oral; settings: in vivo; in short: as §4
[37] = Volume of distribution at steady state in rat at 5 mg/kg, iv administered with 0.4% HPMC; type: ADME, organism-based; design: dose 5 mg/kg, route intravenous; settings: in vivo, read-out: Vdss; in short: as §2
[38] = AUC (0 to infinity) in monkey at 5 mg/kg, po administered with 0.4% HPMC; settings: rhesus monkey, plasma
Mus musculus [39] = assay: Toxicity in po dosed transgenic CRND8 mouse assessed as intestinal goblet cell hyperplasia administered bid for 6 days; type: organism-based; settings: in vivo, 144 h; in short: as §5
[40] = Clearance in rat at 5 mg/kg, iv administered with 20% HPbetaCD; type: ADME, organism-based; design: dose 5 mg/kg, route intravenous; settings: in vivo; in short: as §2
Mus musculus [41] = assay: Antialzheimer activity in po dosed transgenic CRND8 mouse assessed as decrease of amyloid beta-40 level in cortex after 3 hrs; type: functional
In short: (§7)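 CRND8 mice received a single acute oral dose. Plasma and cortical Aβ40 were measured at the 3 h time point, and ED50 was derived from the dose response.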

Mus musculus [42] = assay: Antialzheimer activity in B6C3F1 mouse assessed as reduction of amyloid beta-40 level in cortex at 30 mg/kg, po after 3 hrs; type: functional; design: scale not given: the % may be the effect or the level left; in short: as §6
[43] = Tmax in dog at 5 mg/kg, po administered with 0.4% HPMC; settings: in vivo
Mus musculus [44] = assay: Antialzheimer activity in po dosed transgenic CRND8 mouse assessed as decrease of amyloid beta-40 level in plasma after 3 hrs; type: functional; in short: as §7
Mus musculus [45] = assay: Antialzheimer activity in transgenic CRND8 mouse assessed as decrease of amyloid beta-40 level in plasma at 30 mg/kg, po after 3 hrs; type: functional; design: scale not given: the % may be the effect or the level left; in short: as §1
Mus musculus [46] = assay: Antialzheimer activity in transgenic CRND8 mouse assessed as decrease of amyloid beta-40 level in cortex at 30 mg/kg, po after 3 hrs; type: functional; design: scale not given: the % may be the effect or the level left; in short: as §1

CS(=O)(=O)CC[C@H]1OCC[C@]2(S(=O)(=O)c3ccc(Cl)cc3)c3c(F)ccc(F)c3OC[C@H]12
pIC50 (Presenilin-1 [1]): 6.42

CC(C)S(=O)(=O)CC[C@@H]1OCC[C@@]2(S(=O)(=O)c3ccc(Cl)cc3)c3c(F)ccc(F)c3OC[C@@H]12 (racemic) [listing 1 of 2 here]
Ratio IC50 [2]: 6

N#CCC[C@@H]1OCC[C@@]2(S(=O)(=O)c3ccc(Cl)cc3)c3c(F)ccc(F)c3OC[C@@H]12 (racemic)
Ratio IC50 [2]: 6 | Activity (Mus musculus [3]): 18% | pIC50 (Presenilin-1 [1]): 7.66 | pIC50 (Presenilin-2): 7.80 | pIC50 (Presenilin-1 [4]): 7.43

CS(=O)(=O)CC[C@@H]1OCC[C@@]2(S(=O)(=O)c3ccc(Cl)cc3)c3c(F)ccc(F)c3OC[C@@H]12
bioavailability [5]: 45% | Vd [6]: 3.1 L/kg | ED50 (Mus musculus [7]): 0.4 mg/kg | Tmax [8]: 0.7 h | half-life [9]: 23.9 h | bioavailability [10]: 86% | clearance [11]: 1.7 mL/min/kg | AUC(0-inf) [12]: 85.6 µM·h | half-life [13]: 1 h | Vd [14]: 5.4 L/kg | Cmax [15]: 650 nM | Ratio IC50 [2]: 25 | AUC(0-inf) [16]: 1 µM·h | Cmax [17]: 2740 nM | Activity (Mus musculus [18]): Non-toxic | clearance [19]: 20.8 mL/min/kg | Tmax [20]: 1.7 h | half-life [21]: 1.1 h | Activity (Canis familiaris [22]): Active | half-life [23]: 4.6 h | Activity (Canis familiaris [24]): Active | Vd [25]: 1.9 L/kg | pIC50 (Presenilin-1 [1]): 8.89 | AUC(0-inf) [26]: 1.4 µM·h | Activity (Canis familiaris [27]): Active | clearance [28]: 8.2 mL/min/kg | pIC50 (Presenilin-1 [29]): 7.34 | bioavailability [30]: 6.4% | ED50 (Mus musculus [31]): 0.3 mg/kg | bioavailability [32]: 29% | Cmax [33]: 1390 nM | Cmax [34]: 240 nM | Activity (Mus musculus [35]): 89% | Tmax [36]: 0.3 h | Vd [37]: 3.4 L/kg | AUC(0-inf) [38]: 8.9 µM·h | Activity (Mus musculus [39]): Non-toxic | pIC50 (Presenilin-2): 9.00 | clearance [40]: 69 mL/min/kg | ED50 (Mus musculus [41]): 0.4 mg/kg | Activity (Mus musculus [42]): 78% | pIC50 (Presenilin-1 [4]): 8.40 | Tmax [43]: 2 h | ED50 (Mus musculus [44]): 0.5 mg/kg

CC(C)S(=O)(=O)CC[C@@H]1OCC[C@@]2(S(=O)(=O)c3ccc(Cl)cc3)c3c(F)ccc(F)c3OC[C@@H]12 (racemic) [listing 2 of 2 here]
Activity (Mus musculus [45]): 20% | Activity (Mus musculus [46]): 57% | pIC50 (Presenilin-1 [1]): 7.62 | pIC50 (Presenilin-2): 8.00 | pIC50 (Presenilin-1 [4]): 7.59
